# Experimental data taken from ChEMBL document CHEMBL1811814, “Synthesis and evaluation of indole, pyrazole, chromone and pyrimidine based conjugates for tumor growth inhibitory activities--development of highly efficacious cytotoxic agents” (Eur J Med Chem, 2010).
# Columns and labels:
# Format in all cases: functional
# HCT-116 = assay: Growth inhibition of human HCT116 cells
# HT-29 = assay: Growth inhibition of human HT-29 cells
# SF-268 = assay: Growth inhibition of human SF268 cells
# U-251 [1] = assay: Growth inhibition of human U251 cells
# Malme-3M = assay: Growth inhibition of human MALME-3M cells
# M14 = assay: Growth inhibition of human M14 cells
# MDA-MB-435 = assay: Growth inhibition of human MDA-MB-435 cells
# SK-MEL-2 = assay: Growth inhibition of human SK-MEL-2 cells
# UACC-62 = assay: Growth inhibition of human UACC62 cells
# OVCAR-5 [2] = assay: Growth inhibition of human OVCAR5 cells
# SK-OV-3 = assay: Growth inhibition of human SKOV3 cells
# 786-0 = assay: Growth inhibition of human 786-0 cells
# A498 [3] = assay: Growth inhibition of human A498 cells
# ACHN [4] = assay: Growth inhibition of human ACHN cells
# UO-31 = assay: Growth inhibition of human UO31 cells
# PC-3 [5] = assay: Growth inhibition of human PC3 cells
# DU-145 = assay: Growth inhibition of human DU145 cells
# BT-549 [6] = assay: Growth inhibition of human BT549 cells
# T47D = assay: Growth inhibition of human T47D cells
# CCRF-CEM [7] = assay: Growth inhibition of human CCRF-CEM cells assessed tumor cell growth at 10^-5 M; parameters: scale not given: the % may be the effect or the level left
# How it was run: (§1)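 NCI 60-human-tumor-cell-line panel screen. Each compound was tested at a single concentration of 10^-5 M, and percent growth of tumor cells was recorded for each cell line. Growth inhibition was expressed from these percent-growth values.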
# HL-60(TB) [8] = assay: Growth inhibition of human HL-60(TB) cells assessed tumor cell growth at 10^-5 M; parameters: scale not given: the % may be the effect or the level left
# How it was run: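 HL-60(TB), part of the 60-line panel, tested at a single concentration of 10^-5 M. The read-out is percent tumor cell growth relative to untreated growth.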
# [9] = Growth inhibition of human […] cells assessed tumor cell growth at 10^-5 M; parameters: scale not given: the % may be the effect or the level left; how it was run: as §1
# HOP-62 = assay: Growth inhibition of human HOP62 cells assessed tumor cell growth at 10^-5 M; parameters: scale not given: the % may be the effect or the level left; how it was run: as §1
# HOP-92 = assay: Growth inhibition of human HOP92 cells assessed tumor cell growth at 10^-5 M; parameters: scale not given: the % may be the effect or the level left; how it was run: as §1
# NCI-H226 [10] = assay: Growth inhibition of human NCI-H226 cells assessed tumor cell growth at 10^-5 M; parameters: scale not given: the % may be the effect or the level left; how it was run: as §1
# NCI-H322M = assay: Growth inhibition of human NCI-H322M cells assessed tumor cell growth at 10^-5 M; parameters: scale not given: the % may be the effect or the level left; how it was run: as §1
# NCI-H522 = assay: Growth inhibition of human NCI-H522 cells assessed tumor cell growth at 10^-5 M; parameters: scale not given: the % may be the effect or the level left; how it was run: as §1
# COLO 205 = assay: Growth inhibition of human COLO205 cells assessed tumor cell growth at 10^-5 M; parameters: scale not given: the % may be the effect or the level left; how it was run: as §1
# HCT-15 = assay: Growth inhibition of human HCT15 cells assessed tumor cell growth at 10^-5 M; parameters: scale not given: the % may be the effect or the level left; how it was run: as §1
# SF-539 = assay: Growth inhibition of human SF539 cells assessed tumor cell growth at 10^-5 M; parameters: scale not given: the % may be the effect or the level left; how it was run: as §1
# SNB-75 = assay: Growth inhibition of human SNB75 cells assessed tumor cell growth at 10^-5 M; parameters: scale not given: the % may be the effect or the level left
# How it was run: (§2)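 Single-dose screen at 10^-5 M across the 60 human tumor cell line panel, run to NCI standards. The value is the percent growth of each cell line in the presence of compound. Compounds active at this dose moved on to five-concentration testing (10^-4 to 10^-8 M).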
# U-251 [11] = assay: Growth inhibition of human U251 cells assessed tumor cell growth at 10^-5 M; parameters: scale not given: the % may be the effect or the level left; how it was run: as §2
# SK-MEL-5 = assay: Growth inhibition of human SK-MEL-5 cells assessed tumor cell growth at 10^-5 M; parameters: scale not given: the % may be the effect or the level left; how it was run: as §1
# UACC-257 = assay: Growth inhibition of human UACC257 cells assessed tumor cell growth at 10^-5 M; parameters: scale not given: the % may be the effect or the level left; how it was run: as §2
# OVCAR-3 = assay: Growth inhibition of human OVCAR3 cells assessed tumor cell growth at 10^-5 M; parameters: scale not given: the % may be the effect or the level left; how it was run: as §1
# OVCAR-4 = assay: Growth inhibition of human OVCAR4 cells assessed tumor cell growth at 10^-5 M; parameters: scale not given: the % may be the effect or the level left; how it was run: as §1
# OVCAR-5 [12] = assay: Growth inhibition of human OVCAR5 cells assessed tumor cell growth at 10^-5 M; parameters: scale not given: the % may be the effect or the level left; how it was run: as §1
# OVCAR-8 = assay: Growth inhibition of human OVCAR8 cells assessed tumor cell growth at 10^-5 M; parameters: scale not given: the % may be the effect or the level left; how it was run: as §1
# A498 [13] = assay: Growth inhibition of human A498 cells assessed tumor cell growth at 10^-5 M; parameters: scale not given: the % may be the effect or the level left; how it was run: as §1
# ACHN [14] = assay: Growth inhibition of human ACHN cells assessed tumor cell growth at 10^-5 M; parameters: scale not given: the % may be the effect or the level left; how it was run: as §1
# TK-10 = assay: Growth inhibition of human TK10 cells assessed tumor cell growth at 10^-5 M; parameters: scale not given: the % may be the effect or the level left; how it was run: as §2
# PC-3 [15] = assay: Growth inhibition of human PC3 cells assessed tumor cell growth at 10^-5 M; parameters: scale not given: the % may be the effect or the level left; how it was run: as §1
# MCF7 = assay: Growth inhibition of human MCF7 cells assessed tumor cell growth at 10^-5 M; parameters: scale not given: the % may be the effect or the level left; how it was run: as §1
# [16] = Growth inhibition of human Hs 578T cells assessed tumor cell growth at 10^-5 M; parameters: scale not given: the % may be the effect or the level left; how it was run: as §1
# BT-549 [17] = assay: Growth inhibition of human BT549 cells assessed tumor cell growth at 10^-5 M; parameters: scale not given: the % may be the effect or the level left; how it was run: as §1
# MDA-MB-468 = assay: Growth inhibition of human MDA-MB-468 cells assessed tumor cell growth at 10^-5 M; parameters: scale not given: the % may be the effect or the level left; how it was run: as §1
# CCRF-CEM [18] = assay: Growth inhibition of human CCRF-CEM cells
# HL-60(TB) [19] = assay: Growth inhibition of human HL-60(TB) cells
# K562 = assay: Growth inhibition of human K562 cells
# MOLT-4 = assay: Growth inhibition of human MOLT4 cells
# A549 = assay: Growth inhibition of human A549 cells
# NCI-H226 [20] = assay: Growth inhibition of human NCI-H226 cells
# NCI-H23 = assay: Growth inhibition of human NCI-H23 cells
# [21] = read-out: LC50 (the source's name)
smiles,measurement,setting,value
O=C1/C(=C\c2ccccn2)c2ccccc2N1c1c(Cl)cccc1Cl,GI50,HCT-116,1.7 µM
same,CC50,HCT-116; [21],6.9 µM
same,GI50,HT-29,2.1 µM
same,CC50,HT-29; [21],9.1 µM
same,GI50,SF-268,3.6 µM
same,CC50,SF-268; [21],40.7 µM
same,GI50,U-251 [1],1.8 µM
same,CC50,U-251 [1]; [21],7.4 µM
same,GI50,Malme-3M,1.9 µM
same,CC50,Malme-3M; [21],16.9 µM
same,GI50,M14,1.7 µM
same,CC50,M14; [21],7.7 µM
same,GI50,MDA-MB-435,1.8 µM
same,CC50,MDA-MB-435; [21],61.6 µM
same,GI50,SK-MEL-2,2.3 µM
same,CC50,SK-MEL-2; [21],24.5 µM
same,GI50,UACC-62,1.6 µM
same,CC50,UACC-62; [21],6.9 µM
same,GI50,OVCAR-5 [2],2.4 µM
same,CC50,OVCAR-5 [2]; [21],> 100 µM
same,GI50,SK-OV-3,3.4 µM
same,CC50,SK-OV-3; [21],74.1 µM
same,GI50,786-0,1.9 µM
same,CC50,786-0; [21],6.6 µM
same,GI50,A498 [3],2.9 µM
same,CC50,A498 [3]; [21],72.4 µM
same,GI50,ACHN [4],1.8 µM
same,CC50,ACHN [4]; [21],7.2 µM
same,GI50,UO-31,1.4 µM
same,CC50,UO-31; [21],6 µM
same,GI50,PC-3 [5],2.2 µM
same,CC50,PC-3 [5]; [21],93.3 µM
same,GI50,DU-145,2.1 µM
same,CC50,DU-145; [21],9.1 µM
same,GI50,BT-549 [6],2.4 µM
same,CC50,BT-549 [6]; [21],23.4 µM
same,GI50,T47D,2.3 µM
same,CC50,T47D; [21],> 100 µM
same,Activity,CCRF-CEM [7],8.81%
same,Activity,HL-60(TB) [8],1.39%
same,Activity,[9],-12.52%
same,Activity,HOP-62,5.17%
same,Activity,HOP-92,-7.93%
same,Activity,NCI-H226 [10],25.22%
same,Activity,NCI-H322M,61.39%
same,Activity,NCI-H522,36.79%
same,Activity,COLO 205,-1.34%
same,Activity,HCT-15,12.58%
same,Activity,SF-539,1.27%
same,Activity,SNB-75,-17.92%
same,Activity,U-251 [11],-2.48%
same,Activity,SK-MEL-5,23.68%
same,Activity,UACC-257,59.3%
same,Activity,OVCAR-3,27.36%
same,Activity,OVCAR-4,-7.46%
same,Activity,OVCAR-5 [12],122.39%
same,Activity,OVCAR-8,4.47%
same,Activity,A498 [13],21.33%
same,Activity,ACHN [14],19.58%
same,Activity,TK-10,52%
same,Activity,PC-3 [15],31.44%
same,Activity,MCF7,-10.81%
same,Activity,[16],22.94%
same,Activity,BT-549 [17],-17.72%
same,Activity,MDA-MB-468,-17.24%
same,GI50,CCRF-CEM [18],3.2 µM
same,CC50,CCRF-CEM [18]; [21],> 100 µM
same,GI50,HL-60(TB) [19],3.8 µM
same,CC50,HL-60(TB) [19]; [21],> 100 µM
same,GI50,K562,3.9 µM
same,CC50,K562; [21],> 100 µM
same,GI50,MOLT-4,4.4 µM
same,LC50,MOLT-4,> 100 µM
same,GI50,A549,1.9 µM
same,CC50,A549; [21],43.6 µM
same,GI50,NCI-H226 [20],0.01 µM
same,CC50,NCI-H226 [20]; [21],9.1 µM
same,GI50,NCI-H23,3.5 µM
same,LC50 (concentration killing 50% of cells),NCI-H23,> 100 µM
